Hits are enriched below; roughly 1.7% of the tested compounds scored in any of these assays.
LMPTP block: blocks human LMPTP phosphatase. recombinant LMPTP-A, OMFP fluorogenic substrate, fluorescence intensity. inhibition, % at 20 µM. 360,000 tested, 0.22% active. AID 651560;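 active = compounds that cut the enzyme signal by at least half of the control window in the single-dose screen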;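 also: plate controls were DMSO wells with enzyme plus substrate for no effect and substrate without enzyme for full effect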
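Assay system: LMPTP-A enzyme. Input: 0.625 nM LMPTP-A final. Probe or stimulus: 400 µM OMFP. Compound dosing: single 20 µM dose. Schedule: 50 min dark incubation at room temperature. Detection: fluorescence intensity of OMFP turnover product. Read-out: percent inhibition versus substrate-only and uninhibited controls. Benchmarks: no-enzyme low control, uninhibited high control.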
DNMT1 block: blocks human DNA methyltransferase DNMT1. 360,000 tested, 0.83% active. inhibition (reported as % activation of signal), % at 10 µM. DNMT1 molecular beacon, Hinp1I cleavage, fluorescence. AID 588458; in the data active = inhibition above about 50%
STEP inh: STEP (human) phosphatase inhibition. 360,000 tested, 0.25% active. AID 588621. inhibition, % at 20 µM. recombinant STEP, OMFP fluorogenic substrate, fluorescence. P54829;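 active = inhibition at 20 µM, scaled per plate between control wells, above about 37%, limit read from the data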;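 also: 0% = DMSO with enzyme and substrate and 100% = substrate only without enzyme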
Target sequence (P54829 whole entry, looked up): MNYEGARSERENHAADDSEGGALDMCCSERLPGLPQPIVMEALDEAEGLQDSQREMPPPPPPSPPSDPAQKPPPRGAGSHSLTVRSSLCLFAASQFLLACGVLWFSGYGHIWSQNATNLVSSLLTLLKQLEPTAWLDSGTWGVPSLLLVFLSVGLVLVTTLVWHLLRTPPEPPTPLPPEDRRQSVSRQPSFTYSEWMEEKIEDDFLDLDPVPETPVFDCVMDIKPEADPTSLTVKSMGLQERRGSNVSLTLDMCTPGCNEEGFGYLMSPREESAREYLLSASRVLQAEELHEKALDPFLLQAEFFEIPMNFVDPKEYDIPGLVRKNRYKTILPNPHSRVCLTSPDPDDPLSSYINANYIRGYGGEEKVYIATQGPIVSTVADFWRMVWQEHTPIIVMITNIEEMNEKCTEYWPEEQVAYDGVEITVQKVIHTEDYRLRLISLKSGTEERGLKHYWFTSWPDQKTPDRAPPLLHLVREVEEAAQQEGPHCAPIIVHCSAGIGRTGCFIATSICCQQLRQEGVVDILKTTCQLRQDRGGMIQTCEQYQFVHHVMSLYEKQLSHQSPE
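Assay system: isolated STEP enzyme / Timing: 20 min at room temperature, dark / Doses: 20 µM, 1% DMSO / Technique: fluorescence intensity, excitation 480 nm, emission 540 nm / Reagent: fluorogenic phosphatase substrate OMFP at 25 µM final / Measure: percent inhibition scaled to no-enzyme and uninhibited-enzyme controls, plate-pattern corrected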
SUMO1 PPI mod: modulators of human SUMO1-mediated protein-protein interactions; P63165; SUMO1 binding to a labelled peptide, TR-FRET, 1 h; inhibition, % at 20 µM; 360,000 tested, 0.33% active; in the data active = inhibition above about 37%
Target sequence (P63165 whole entry, looked up): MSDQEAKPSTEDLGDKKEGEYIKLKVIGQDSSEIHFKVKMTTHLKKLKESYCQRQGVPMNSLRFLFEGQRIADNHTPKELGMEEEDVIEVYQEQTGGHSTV
Scp1 inh: blocks human Scp-1 phosphatase activity. Recombinant Scp1, phosphopeptide, malachite green phosphate absorbance. inhibition, % at 20 µM. 340,000 tested, 0.88% active. AID 493091;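 active = inhibition above about 50% at 20 µM, limit read from the data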;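 also: plate controls were DMSO wells with enzyme for no effect and wells lacking enzyme for full effect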
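System: SCP-1 catalytic domain; Reagent: Phospho 17-mer peptide substrate; Doses: one concentration, 20 µM, with 1.0% DMSO; Incubation: 45 min room-temperature reaction, 5 min colour, 30 min stabiliser; Signal: Phosphate-binding colour reagent, absorbance read at 630 nm.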
Scp-1 conf: confirmation of human Scp-1 phosphatase inhibitors. 2,500 tested, 61% active. shares compounds with Scp1 inh. recombinant SCP-1 catalytic domain, phosphate release, malachite green absorbance. inhibition, % at 20 µM;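 also: plate controls were DMSO with enzyme for no effect and buffer wells lacking enzyme for full effect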
Scp-1 MG ctr: interferes with malachite green readout, flagging false Scp-1 hits; shares compounds with Scp1 inh; Colorimetric interference counterscreen, malachite green absorbance 630 nm; apparent inhibition (interference), % at 20 µM; 2,500 tested, under 10 active;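 also: compounds added after enzyme reaction finished so only phosphate colour detection is probed; plate controls were DMSO wells with completed Scp-1 reaction for no effect and substrate wells lacking enzyme for full effect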
Scp1 DSF: validation of human Scp-1 inhibitors by thermal shift binding | shares compounds with Scp1 inh | AID 540329 | thermal shift relative to vanadate control, % at 40 µM | Recombinant SCP1, Sypro Orange thermal shift Tm | 1,500 tested, 25% active;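 active = substances whose mean melting-temperature shift, as a percentage of the reference inhibitor's shift, reaches about 5.3%, limit read from the data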;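 also: 0% = Tm of DMSO wells and 100% = Tm with sodium orthovanadate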
DNMT1 interf DR: shows spectral interference in the DNMT1 beacon assay; shares compounds with DNMT1 block; molecular beacon fluorescence, spectral interference counter-screen; IC50, µM; 200 tested, under 10 active; AID 602382; call rule not given here
DNMT1 inh conf: DNMT1 inhibition confirmation, single concentration; shares compounds with DNMT1 block; DNMT1 molecular beacon HinP1I cleavage, fluorescence; AID 602385; inhibition, % at 10 µM; 2,300 tested, 8% active;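 active = average inhibition of at least 30% in the single-concentration confirmation test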
DNMT1 interf: shows spectral interference in the DNMT1 beacon assay. DNMT1 molecular beacon spectral interference counterscreen, fluorescence 485/520. AID 602387. activation (fluorescence interference), % at 10 µM. shares compounds with DNMT1 block. 2,300 tested, 1% active;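 active = activation of at least 30% at 10 µM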;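 also: DNMT1 catalytic domain with a HinP1I cleavage step and a FAM/dabcyl DNA beacon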
Active calls of the source: *; x = no result given.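 The calls were made as follows, unless noted: active = inhibition of at least 30% at 20 µM; inactive = the rest.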

SMILES	LMPTP block	DNMT1 block	STEP inh	SUMO1 PPI mod	Scp1 inh	Scp-1 conf	Scp-1 MG ctr	Scp1 DSF	DNMT1 inh conf	DNMT1 interf	others
O=C(NCc1ccc(F)cc1)c1c2c(nc3ccccc13)CCC2	6	57*	5	8	52*	60*	-11	12*	14	4
CCCSc1nc(C)c(-c2csc(C(C#N)=C3CCCC3)n2)cc1C#N	16	92*	6	22	57*	60*	-12	5	-1	-2
CSCCC(NS(=O)(=O)c1ccc2c(c1)oc(=O)n2C)C(=O)NC1CCN(Cc2ccccc2)CC1 (stereo unspecified)	0	-1	-2	5	-7	x	x	x	x	x
O=C(/C=C/c1ccco1)N1CCN(S(=O)(=O)c2ccccc2)CC1	10	66*	18	6	73*	70*	-10	-10	4	4
CCn1nc(C)c(CNCc2cn[nH]c2-c2cc3ccccc3o2)c1C	-2	-2	2	1	-9	x	x	x	x	x
O=C(NCc1ccco1)C1Cc2ccccc2CN1S(=O)(=O)c1ccccc1F (stereo unspecified)	2	71*	0	13	70*	77*	-5	7.5*	6	4
Cc1cc2oc(C(=O)NCCc3ccc(S(N)(=O)=O)cc3)c(C)c2cc1C	50*	79*	8	3	85*	71*	-16	-11	3	2
COC(C[C@@H](O)[C@@H](C)[C@H](O)COCc1ccccc1)OC	-1	5	-3	-1	-1	x	x	x	x	x
Cc1cc(/C=C(/C#N)c2nc3ccccc3[nH]2)c(C)n1-c1cc(C(=O)O)cc(C(=O)O)c1	3	77*	24	28	59*	53*	-8	4	8	-2
Cc1ccc(NC(=O)CN2C(=O)N/C(=C/c3cc(C)n(-c4cccc(C(=O)O)c4)c3C)C2=O)cc1	7	84*	18	30	59*	66*	-10	6.9*	10	-1
Cc1cccc(C(=O)OCC(=O)c2ccc(CC(=O)N3CCOCC3)s2)c1C	5	50*	3	-14	85*	60*	-19	4	4	5
C[C@H](CO)N1C[C@H](C)[C@@H](CN(C)C(=O)NC2CCCCC2)Oc2ccc(NS(=O)(=O)c3ccccc3)cc2C1=O	-2	-3	0	1	-3	x	x	x	x	x
C[n+]1cccc(C(=O)Nc2ccccc2)c1	-2	-1	-2	-1	31	x	x	x	x	x
CC1(OC(=O)c2ccc(Cl)nc2)C(=O)C=C2C=C3CCCN3C=C2C1=O (stereo unspecified)	4	66*	10	15	65*	16	-12	x	6	4
COC(=O)c1ccc2nc(-c3ccc(C)cc3)c(CC3CCCCC3)n2c1	0	-10	-2	5	x	x	x	x	x	x
O=C(O)c1ccc(N2C(=O)c3cccc4c(C(=O)O)ccc(c34)C2=O)cc1	15	91*	26	4	72*	45*	-21	12*	15	-3
O=C(N/N=C/c1ccco1)C1CC1c1ccccc1 (stereo unspecified)	6	92*	4	0	60*	48*	-14	-14	21	4
CCCN(C(=O)c1cccc(-n2cccc2)c1)c1c(N)n(Cc2ccccc2)c(=O)[nH]c1=O	15	81*	4	21	74*	66*	-9	-17	12	0
Cc1ccc(CN2C(=O)N/C(=C\c3cccn3-c3cccc(C(=O)O)c3)C2=O)cc1	4	91*	5	-10	64*	57*	-20	0	9	-2
CCCCCCNC(=O)c1cc(-c2ccco2)nc2ccccc12	6	106*	10	-8	71*	67*	-14	2	9	7
CCc1ccc(/C=C2/SC(=S)N(CCCC(=O)Nc3ccccc3C(=O)O)C2=O)cc1	4	1	2	2	-2	x	x	x	x	x
O=C(COC(=O)c1cc2c(s1)CCC2)Nc1ccc(F)cc1	12	66*	4	-2	68*	74*	-9	3	26	-2	DNMT1 interf DR=>99
Cc1cc(-c2ccc([N+](=O)[O-])cc2)nc2ccccc12	2	0	2	-18	-4	x	x	x	x	x
CN(CC1CCCO1)S(=O)(=O)c1ccc(C(=O)Nc2ccc3c(c2)OCO3)cc1 (stereo unspecified)	0	-3	2	3	-15	x	x	x	x	x
O=C(COc1ccccc1[N+](=O)[O-])Nc1ccc2oc(=O)ccc2c1	13	18	6	22	1	x	x	x	x	x
SMILES	LMPTP block	DNMT1 block	STEP inh	SUMO1 PPI mod	Scp1 inh	Scp-1 conf	Scp-1 MG ctr	Scp1 DSF	DNMT1 inh conf	DNMT1 interf	others
COc1cc(Cc2ccc(N)c(OC)c2)ccc1N	-1	-12	1	-2	-2	x	x	x	x	x
COC1(OC)N=C(NC(=O)Nc2ccccc2)C2(C#N)C(c3ccccc3)C12C#N (stereo unspecified)	-2	-9	6	0	-7	x	x	x	x	x
C=C(C)C(=O)Nc1cccc(C2=NOC3(C2)C[C@@H](C(N)=O)N(C(=O)/C(C)=C/C)C3)c1 (stereo partly specified)	-2	110*	8	98*	99*	68*	-8	-7	101*	-2	DNMT1 interf DR=>99
C=C(C)C(=O)Nc1cccc(C2=NOC3(C2)C[C@@H](C(N)=O)N(C(=O)CC(c2ccccc2)c2ccccc2)C3)c1 (stereo partly specified)	1	101*	1	77*	62*	57*	-16	-31	19	3
O=C(c1ccc(F)cc1)N1CCOCC1	0	1	-4	-1	-6	x	x	x	x	x
Cc1ccccc1NC(=O)Cn1c(O)c(N=NC(=O)c2ccccc2O)c2ccccc21	46	91*	48*	-2	94*	77*	-13	-3	15	-6
NC(=O)Cc1ccc(C(=O)CSc2nnc(-c3ccncc3)n2C2CC2)s1	57*	78*	0	15	79*	82*	5	7.0*	8	-1
COc1ccc(C(=O)N/N=C/c2ccc(OC(=O)c3cccc4ccccc34)c([N+](=O)[O-])c2)cc1	7	53*	7	-16	92*	65*	-25	6.6*	5	0
Cc1cc(SCC(=O)NC(=O)NCc2ccco2)nc2ccccc12	2	-1	2	4	0	x	x	x	x	x
COc1ccc(C(C(=O)Nc2c(C)cccc2C)N2CCN(C)CC2)cc1 (stereo unspecified)	-3	x	x	1	x	x	x	x	x	x

Assay outcomes deposited in PubChem by Sanford-Burnham Center for Chemical Genomics.
